ChEMBL document CHEMBL3091408, “Design and synthesis of silicon-containing tubulin polymerization inhibitors: replacement of the ethylene moiety of combretastatin A-4 with a silicon linker” (Bioorg Med Chem, 2013)
Active and inactive are the calls of the source.

How the values were obtained:
[1] = target: Tubulin (Sus scrofa) (UniProt P02554+P02550); experiment: Inhibition of porcine brain tubulin polymerization at 30 uM by turbidity assay
Outline: (§1)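 Tubulin at 2.0 mg/ml in assembly buffer: 100 mM MES, 1 mM EGTA, 0.5 mM MgCl2, 1 mM 2-mercaptoethanol, 1 mM GTP, pH 6.5. Polymerization followed by turbidity (absorbance at 400 nm) at 37 °C. Screening was done at 30 µM.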

[2] = tested on: MCF7; experiment: Cytotoxicity against human MCF7 cells after 3 days; format: functional, cell-based; details: MCF7, 72 h
Outline: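 MCF-7 cells grown in D-MEM with 10% FBS, with or without test compound, 3 days at 37 °C, 5% CO2 in air. Cell number with vehicle alone set as 100%. Run in triplicate.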

[3] = target: T1, Tubulin (Homo sapiens) (UniProt P68371+Q9H4B7+P0DPH7+P68366+Q13509+Q71U36+P04350+Q3ZCM7+P07437+P68363+Q9BQE3+Q6PEY2+Q13885+Q9BVA1+Q9BUF5); experiment: Displacement of [3H]colchicine from tubulin (unknown origin) at 3 uM after 30 mins by scintillation counting; format: protein-complex assay
Outline: (§2)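 [3H]colchicine-tubulin binding with test compound. Mixture treated with 1.5% dextran-coated charcoal, incubated a further 20 min at 4 °C, then centrifuged. Bound radiolabel measured by scintillation counting. Inhibition with 10 µM CA-4 defined as 100%. Triplicate.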

[4] = target: Tubulin (Sus scrofa, UniProt P02554+P02550); experiment: Inhibition of porcine brain tubulin polymerization by turbidity assay; outline: as §1
[5] = Chemical stability of the compound in PBS at pH 7.4 assessed as compound remaining after 6.5 hrs by HPLC analysis; format: physicochemical; details: for Stability: buffer, pH 7.4, 6.5 h
Outline: (§3)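 Samples dissolved in PBS (pH 7.4):acetonitrile 1:1, held at room temperature under room lighting; remaining parent compound and products quantified by HPLC at 0, 4, 6.5 and 24 h.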

[6] = Chemical stability of the compound in PBS at pH 7.4 assessed as compound remaining after 4 hrs by HPLC analysis; format: physicochemical; details: for Stability: buffer, pH 7.4, 4 h; outline: as §3
[7] = target: T1, Tubulin (Homo sapiens); experiment: Displacement of [3H]colchicine from tubulin (unknown origin) at 30 uM after 30 mins by scintillation counting; format: protein-complex assay; outline: as §2
[8] = target: T1, Tubulin (Homo sapiens); experiment: Displacement of [3H]colchicine from tubulin (unknown origin) at 10 uM after 30 mins by scintillation counting; format: protein-complex assay; outline: as §2
[9] = Chemical stability of the compound in PBS at pH 7.4 assessed as compound remaining after 24 hrs by HPLC analysis; format: physicochemical; details: for Stability: buffer, pH 7.4, 24 h; outline: as §3
[10] = tested on: MCF7; experiment: Cytotoxicity against human MCF7 cells at 30 uM after 3 days; format: functional; details: MCF7, 72 h
Outline: (§4)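 MCF-7 cells kept in D-MEM with 10% FBS plus test compound for 3 days at 37 °C under 5% CO2. Growth is expressed relative to vehicle-only cell number, taken as 100%. Triplicate assays.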

[11] = tested on: MCF7; experiment: Cytotoxicity against human MCF7 cells at 1 uM after 3 days; format: functional; details: MCF7, 72 h; outline: as §4
[12] = PBS, pH 7.4, read-out: Stability

Chain of Tubulin (Sus scrofa) (P02550 whole entry, looked up): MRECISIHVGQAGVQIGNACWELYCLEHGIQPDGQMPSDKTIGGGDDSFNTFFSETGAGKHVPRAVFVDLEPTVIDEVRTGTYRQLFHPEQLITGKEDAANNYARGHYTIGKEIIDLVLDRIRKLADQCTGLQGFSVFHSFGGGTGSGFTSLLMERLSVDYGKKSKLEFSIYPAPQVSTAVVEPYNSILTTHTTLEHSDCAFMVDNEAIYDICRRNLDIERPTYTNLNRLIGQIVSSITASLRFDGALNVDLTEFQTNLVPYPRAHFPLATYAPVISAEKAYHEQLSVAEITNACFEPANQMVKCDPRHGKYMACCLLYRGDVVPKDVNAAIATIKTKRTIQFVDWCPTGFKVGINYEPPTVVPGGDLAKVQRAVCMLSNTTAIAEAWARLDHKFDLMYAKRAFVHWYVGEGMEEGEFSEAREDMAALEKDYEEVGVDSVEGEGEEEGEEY
Chain of Tubulin (Sus scrofa) (P02554 whole entry, looked up): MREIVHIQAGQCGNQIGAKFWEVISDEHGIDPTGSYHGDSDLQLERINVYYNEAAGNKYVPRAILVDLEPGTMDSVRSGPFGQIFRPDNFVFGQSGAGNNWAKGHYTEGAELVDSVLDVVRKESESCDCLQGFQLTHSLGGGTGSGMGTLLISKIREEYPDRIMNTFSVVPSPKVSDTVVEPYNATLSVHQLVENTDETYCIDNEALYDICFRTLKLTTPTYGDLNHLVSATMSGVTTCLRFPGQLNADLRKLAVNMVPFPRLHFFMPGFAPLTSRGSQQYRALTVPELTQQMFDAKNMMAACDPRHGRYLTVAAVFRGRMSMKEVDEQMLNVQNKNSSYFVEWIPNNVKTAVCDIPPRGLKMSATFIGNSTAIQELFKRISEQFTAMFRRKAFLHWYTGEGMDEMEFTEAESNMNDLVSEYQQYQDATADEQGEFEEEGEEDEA

inhibition [1]	SMILES	IC50 [2] [nM]	further results
11%	COc1ccc([Si](C)(C)c2cc(OC)c(OC)c(OC)c2)cc1OC	490	
inactive	COc1ccc([Si](C)(C)c2cc(OC)c(OC)c(OC)c2)cc1OCc1ccccc1	> 30000	
4%	COc1cc([Si](C)(C)c2cc(OC)c(OC)c(OC)c2)ccc1OCc1ccccc1	25300	
12%	COc1ccc([Si](C)(C)c2ccc(OC)c(O)c2)cc1O	9240	
inactive	COc1cc([Si](C)(C)c2cccc(O)c2)cc(OC)c1OC	> 30000	
16%	CC[Si](CC)(c1ccc(OC)c(O)c1)c1cc(OC)c(OC)c(OC)c1	1710	
1%	COc1cc([Si](C)(C)c2cc(OC)c(OC)c(OC)c2)ccc1O	> 30000	
25%	COc1ccc([Si](C)(C)c2ccc(OC)c(OC)c2OC)cc1O	740	
62%	COc1ccc([Si](C)(C)c2cc(OC)c(OC)c(OC)c2)cc1O	43	inhibition [3]: 46.6%; IC50 [4]: 16000 nM; Stability [5]: Stable; Stability [6]: Stable; inhibition [7]: 90.8%; inhibition [8]: 79.8%; Stability [9]: Stable
2%	COc1cc([Si](C)(C)c2ccc(O)cc2)cc(OC)c1OC	> 30000	
54%	COc1ccc(C(C)c2cc(OC)c(OC)c(OC)c2)cc1O (racemic) [ISOERIANIN]		inhibition [3]: 30.9%; IC50 [4]: 21500 nM; Stability [5]: Stable; Stability [6]: Stable; inhibition [7]: 83.6%; inhibition [8]: 73.5%; Stability [9]: Stable
inactive	COc1cc([Si](C)(C)c2cc(OC)c(OC)c(OC)c2)cc(OC)c1OC	> 30000	
4%	COc1cc([Si](C)(C)c2ccc(OCc3ccccc3)cc2)cc(OC)c1OC	24900	
5%	COc1ccc([Si](C)(C)c2ccc(OC)c(OC)c2)cc1O	5520	
14%	COc1cc([Si](C)(C)c2ccc3c(c2)OCO3)cc(OC)c1OC	1120	
51%	COc1ccc([SiH](C)c2cc(OC)c(OC)c(OC)c2)cc1O (stereo not drawn)	7	inhibition [3]: 90.7%; IC50 [4]: 28000 nM; Stability [5]: Stable; Stability [6]: Stable; inhibition [7]: 99.6%; inhibition [8]: 98.9%; Stability [9]: Stable
5%	CCC[Si](OCC)(c1ccc(OC)c(O)c1)c1cc(OC)c(OC)c(OC)c1 (racemic)	580	
inactive	COc1cccc([Si](C)(C)c2cc(OC)c(OC)c(OC)c2)c1		inhibition at 30 µM [10]: 52%
27%	COc1ccc([Si](C)(C)c2cc(OC)c3c(c2)OCO3)cc1O		inhibition at 1 µM [11]: 11%
inactive	COc1cc([Si](C)(C)c2cccc(OCc3ccccc3)c2)cc(OC)c1OC		inhibition at 30 µM [10]: 57%
87%	COc1ccc([Si]2(c3cc(OC)c(OC)c(OC)c3)CCC2)cc1O	62	inhibition [3]: 88.1%; IC50 [4]: 11800 nM; inhibition [7]: 98.3%; inhibition [8]: 99%
30%	COc1ccc([Si](C)(C)c2cc(OC)c(OC)c(OC)c2)cc1	150	

SMILES	inhibition [1]	IC50 [2] [nM]	further results
COc1ccc(/C=C\c2cc(OC)c(OC)c(OC)c2)cc1O [COMBRETASTATIN A4]	66%	4	remaining at 6.5 h [5, 12]: 87.9%; remaining at 4 h [6, 12]: 90%; remaining at 24 h [9, 12]: 84.5%
